Data on 48 molecules can be found in ChEMBL document CHEMBL1152370, “N-(4-Fluorobenzyl)-3-hydroxy-9,9-dimethyl-4-oxo-6,7,8,9-tetrahydro-4H-pyrazino[1,2-a]pyrimidine-2-carboxamides a novel class of potent HIV-1 integrase inhibitors” (Bioorg Med Chem Lett, 2009).

Data set [1] has as its target Human immunodeficiency virus type 1 integrase (Human immunodeficiency virus 1, UniProt Q7ZJM1). The data set is described as follows: Inhibition of HIV1 recombinant integrase strand transfer activity treated after enzyme assembly and washing.
For data set [2], the system named is Human immunodeficiency virus 1. As to the kind of experiment: Antiviral activity against HIV1 3B infected in human MT4 cells assessed as inhibition of viral spread in presence of 50% normal human serum. In kind it is functional. The following applies: Human immunodeficiency virus 1, 3B, read-out: CIC95. In outline: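 Spread assay of HIV-1 IIIB infection in MT-4 human T-lymphoid cell culture with 50% normal human serum. The value is the CIC95, the 95% inhibitory concentration for blocking the spread of infection. SD was always ±10% of the value.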

The subject of data set [3] is Human immunodeficiency virus 1. As to the kind of experiment: Antiviral activity against HIV1 3B infected in human MT4 cells assessed as inhibition of viral spread in presence of 10% heat inactivated fetal bovine serum. To be noted: Human immunodeficiency virus 1, 3B, read-out: CIC95. Type of data set: functional. The gist of the method: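 Spread assay of HIV-1 IIIB infection in MT-4 human T-lymphoid cell culture with 10% heat-inactivated fetal bovine serum. The value is the 95% inhibitory concentration (CIC95) for blocking the spread of infection. SD was always ±10% of the value.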

The nature of data set [4]: Bioavailability in rat. Type of data set: ADME, organism-based. The following applies: in vivo.
A short description of data set [5]: Plasma clearance in rat. In kind it is ADME, organism-based.

Structures are written as SMILES.

Chain of Human immunodeficiency virus type 1 integrase (Q7ZJM1 whole entry): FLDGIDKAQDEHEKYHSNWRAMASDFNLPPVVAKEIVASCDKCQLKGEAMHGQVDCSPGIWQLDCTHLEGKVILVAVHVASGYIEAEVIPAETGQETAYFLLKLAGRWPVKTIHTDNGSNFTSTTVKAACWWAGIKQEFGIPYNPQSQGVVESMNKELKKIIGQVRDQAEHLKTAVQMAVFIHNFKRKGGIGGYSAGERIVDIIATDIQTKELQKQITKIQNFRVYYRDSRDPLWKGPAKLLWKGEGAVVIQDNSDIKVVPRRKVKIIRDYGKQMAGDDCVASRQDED

As for `CC1(C)c2nc(C(=O)NCc3ccc(F)cc3)c(O)c(=O)n2CCN1Cc1nnn[nH]1`, in data set [1], the IC50 was 2 nM. Also, the IC95 in data set [2] was 1000 nM; in data set [3] it was 500 nM.
On to `Cn1nnc(CN2CCn3c(nc(C(=O)NCc4ccc(F)cc4)c(O)c3=O)C2(C)C)n1`, for which the IC50 in data set [1] amounted to 6 nM. Moreover, the values for the IC95 in data set [2] and in data set [3] were 31 nM and 7 nM, respectively.
In the case of `CC1(C)c2nc(C(=O)NCc3ccc(F)cc3)c(O)c(=O)n2CCN1CCN1CCOCC1`, the IC50 in data set [1] came out at 3 nM. Besides, the IC95 in data set [2] worked out at 1000 nM; in data set [3], 500 nM.
In the case of `CCNC(=O)N1CCn2c(nc(C(=O)NCc3ccc(F)cc3)c(O)c2=O)C1(C)C`, the IC50 in data set [1] turned out to be 15 nM. In addition, the IC95 in data set [3] worked out at 500 nM.
In the case of `CC1(C)NCCn2c1nc(C(=O)NCc1ccc(F)cc1)c(O)c2=O`, in data set [1], the IC50 was 16 nM. The IC95 in data set [2] was 166 nM; in data set [3], 125 nM.
Taken in the same sequence, the figures for `Cn1cnc(CN2CCn3c(nc(C(=O)NCc4ccc(F)cc4)c(O)c3=O)C2(C)C)n1` were 25 nM, 62 nM and 31 nM.
On to `Cc1nc(CN2CCn3c(nc(C(=O)NCc4ccc(F)cc4)c(O)c3=O)C2(C)C)no1`, for which the IC50 in data set [1] is 6 nM. Further, the IC95 is 62 nM in data set [2] and 15 nM in data set [3].
The like results for `Cn1nnnc1CN1CCn2c(nc(C(=O)NCc3ccc(F)cc3)c(O)c2=O)C1(C)C` were, in that order, 5 nM, 62 nM and 15 nM.
With `CN(C)S(=O)(=O)N1CCn2c(nc(C(=O)NCc3ccc(F)cc3)c(O)c2=O)C1(C)C`, the concentration for half-maximal inhibition (IC50) in data set [1] was 8 nM. In addition, the IC95 in data set [3] came to 1000 nM.
Regarding `CC1(C)c2nc(C(=O)NCc3ccc(F)cc3)c(O)c(=O)n2CCN1CCc1ccccn1`, in data set [1], the IC50 came to 12 nM. For the same molecule, the IC95 in data set [2] came out at 1000 nM; in data set [3] it was 250 nM.
Taken in the same sequence, the figures for `CCN(CC)CCN1CCn2c(nc(C(=O)NCc3ccc(F)cc3)c(O)c2=O)C1(C)C` were 76 nM, 625 nM and 625 nM.
Turning to `CNC(=O)CN1CCn2c(nc(C(=O)NCc3ccc(F)cc3)c(O)c2=O)C1(C)C`, the IC50 in data set [1] was determined as 21 nM. Moreover, the figures for the IC95 in data set [2] and in data set [3] were 125 nM and 62 nM, respectively.
The like results for `CN(C)C(=O)CN1CCn2c(nc(C(=O)NCc3ccc(F)cc3)c(O)c2=O)C1(C)C` were, in that order, 8 nM, 125 nM and 62 nM.
Taken in the same sequence, the figures for `CC1(C)NC(=O)Cn2c1nc(C(=O)NCc1ccc(F)cc1)c(O)c2=O` were 5 nM, greater than 1000 nM and greater than 1000 nM.
For `Cc1cc(CN2CCn3c(nc(C(=O)NCc4ccc(F)cc4)c(O)c3=O)C2(C)C)on1`, the IC50 in data set [1] was 62 nM. Further, the IC95 is 125 nM in data set [2] and 31 nM in data set [3].
For `Cc1noc(CN2CCn3c(nc(C(=O)NCc4ccc(F)cc4)c(O)c3=O)C2(C)C)n1`, the IC50 in data set [1] was 13 nM. Also, the IC95 stood at 62 nM in data set [2] and 15 nM in data set [3].
Taken in the same sequence, the figures for `CC1(C)c2nc(C(=O)NCc3ccc(F)cc3)c(O)c(=O)n2CCN1Cc1ccccn1` were 9 nM, 125 nM and 31 nM.
As for `Cn1ccc(CN2CCn3c(nc(C(=O)NCc4ccc(F)cc4)c(O)c3=O)C2(C)C)n1`, the IC50 in data set [1] is 9 nM. Also, the IC95 in data set [2] worked out at 125 nM; in data set [3], 31 nM.
For `CC1(C)c2nc(C(=O)NCc3ccc(F)cc3)c(O)c(=O)n2CCN1Cc1nnco1`, the IC50 in data set [1] worked out at 21 nM. The IC95 is 62 nM in data set [2] and 15 nM in data set [3].
The like results for `Cc1nnc(CN2CCn3c(nc(C(=O)NCc4ccc(F)cc4)c(O)c3=O)C2(C)C)o1` were, in that order, 5 nM, 62 nM and 7 nM.
For the molecule `CC1(C)c2nc(C(=O)NCc3ccc(F)cc3)c(O)c(=O)n2CCN1S(C)(=O)=O`, the IC50 in data set [1] amounted to 10 nM. Further, in data set [3], the IC95 turned out to be 1000 nM.
Take `CN1Cn2c(nc(C(=O)NCc3ccc(F)cc3)c(O)c2=O)C1(C)C`: the IC50 in data set [1] turned out to be 30 nM. Further, the values for the IC95 in data set [2] and in data set [3] were 1000 nM and 500 nM, respectively.
Consider `Cn1cc(CN2CCn3c(nc(C(=O)NCc4ccc(F)cc4)c(O)c3=O)C2(C)C)nn1`, for which the IC50 in data set [1] came out at 2 nM. For the same molecule, the IC95 in data set [2] was 62 nM; in data set [3] it was 31 nM.
As to `CC1(C)c2nc(C(=O)NCc3ccc(F)cc3)c(O)c(=O)n2CCN1CC(=O)N1CCCC1`, in data set [1], the IC50 stood at 7 nM. Moreover, the IC95 in data set [2] worked out at 250 nM; in data set [3] it was 31 nM.
Regarding `CC1(C)c2nc(C(=O)NCc3ccc(F)cc3)c(O)c(=O)n2CCN1Cc1cn[nH]c1`, the IC50 in data set [1] was determined as 7 nM. For the same molecule, the results for the IC95 in data set [2] and in data set [3] were 1000 nM and 62 nM, respectively.
With `CC(=O)N1CCn2c(nc(C(=O)NCc3ccc(F)cc3)c(O)c2=O)C1(C)C`, in data set [1], the IC50 came out at 5 nM. For the same molecule, the IC95 in data set [3] came out at 1000 nM.
With `CC1(C)c2nc(C(=O)NCc3ccc(F)cc3)c(O)c(=O)n2CCN1Cc1cnco1`, in data set [1], the IC50 came out at 4 nM. Further, the IC95 in data set [2] was 125 nM; in data set [3] it was 31 nM.
Taken in the same sequence, the figures for `Cn1nccc1CN1CCn2c(nc(C(=O)NCc3ccc(F)cc3)c(O)c2=O)C1(C)C` were 7 nM, 125 nM and 31 nM.
Take `CC1(C)c2nc(C(=O)NCc3ccc(F)cc3)c(O)c(=O)n2CCN1CC(N)=O`: in data set [1], the IC50 stood at 5 nM. In addition, the IC95 came out at 250 nM in data set [2] and 125 nM in data set [3].
Regarding `CN1CCn2c(nc(C(=O)NCc3ccc(F)cc3)c(O)c2=O)C1(C)C`, the bioavailability in data set [4] is 57%. In addition, the IC50 in data set [1] was determined as 6 nM. For the same molecule, the IC95 was 250 nM in data set [2] and 125 nM in data set [3]. This molecule yielded a clearance in data set [5] of 10 mL/min/kg.
As for `CC1(C)c2nc(C(=O)NCc3ccc(F)cc3)c(O)c(=O)n2CCN1Cc1cocn1`, the IC50 in data set [1] came to 3 nM. The IC95 in data set [2] turned out to be 93 nM; in data set [3], 31 nM.
With `CC1(C)c2nc(C(=O)NCc3ccc(F)cc3)c(O)c(=O)n2CCN1Cc1ccn[nH]1`, in data set [1], the IC50 turned out to be 5 nM. The IC95 in data set [2] amounted to 250 nM; in data set [3], 62 nM.
The like results for `CN1CCN(C(=O)CN2CCn3c(nc(C(=O)NCc4ccc(F)cc4)c(O)c3=O)C2(C)C)CC1` were, in that order, 21 nM, 125 nM and 62 nM.
Taken in the same sequence, the figures for `Cn1nncc1CN1CCn2c(nc(C(=O)NCc3ccc(F)cc3)c(O)c2=O)C1(C)C` were 6 nM, 125 nM and 15 nM.
As for `CN(C)CCN1CCn2c(nc(C(=O)NCc3ccc(F)cc3)c(O)c2=O)C1(C)C`, the half-inhibitory concentration (IC50) in data set [1] worked out at 62 nM. In addition, the IC95 in data set [2] and in data set [3] was 1250 nM in each case.
In the case of `CC1(C)c2nc(C(=O)NCc3ccc(F)cc3)c(O)c(=O)n2CCN1Cc1cnn[nH]1`, the 50% inhibitory concentration (IC50) in data set [1] amounted to 6 nM. Further, the IC95 in data set [2] was 125 nM; in data set [3], 31 nM.
For the molecule `CC1(C)c2nc(C(=O)NCc3ccc(F)cc3)c(O)c(=O)n2CCN1Cc1cnccn1`, the IC50 in data set [1] is 6 nM. The IC95 in data set [2] amounted to 125 nM; in data set [3], 31 nM.
The like results for `CC1(C)c2nc(C(=O)NCc3ccc(F)cc3)c(O)c(=O)n2CCN1CC(=O)N1CCOCC1` were, in that order, 7 nM, 250 nM and 62 nM.
The like results for `CC1(C)NS(=O)(=O)Cn2c1nc(C(=O)NCc1ccc(F)cc1)c(O)c2=O` were, in that order, 7 nM, greater than 10000 nM and 5000 nM.
Taken in the same sequence, the figures for `CC1(C)c2nc(C(=O)NCc3ccc(F)cc3)c(O)c(=O)n2CCN1CC(=O)O` were 8 nM, 1000 nM and 500 nM.
For the molecule `CN(C)[C@@H]1CCCn2c1nc(C(=O)NCc1ccc(F)cc1)c(O)c2=O`, in data set [1], the IC50 amounted to 69 nM.
In the case of `CC1(C)NCCCn2c1nc(C(=O)NCc1ccc(F)cc1)c(O)c2=O`, in data set [1], the IC50 was determined as 20 nM. The figures for the IC95 in data set [2] and in data set [3] were 250 nM and 500 nM, respectively.
The like results for `CC1(C)c2nc(C(=O)NCc3ccc(F)cc3)c(O)c(=O)n2CCN1Cc1ccccc1` were, in that order, 5 nM, 250 nM and 125 nM.
The like results for `Cc1cnc(CN2CCn3c(nc(C(=O)NCc4ccc(F)cc4)c(O)c3=O)C2(C)C)o1` were, in that order, 8 nM, 62 nM and 15 nM.
Regarding `CC1(C)NC(=O)n2c1nc(C(=O)NCc1ccc(F)cc1)c(O)c2=O`, the IC50 in data set [1] turned out to be 32 nM. In addition, the IC95 in data set [2] and in data set [3] was greater than 1000 nM each time.
Consider `CN(C)C(=O)C(=O)N1CCn2c(nc(C(=O)NCc3ccc(F)cc3)c(O)c2=O)C1(C)C`, for which the IC50 in data set [1] came to 6 nM. Besides, in data set [3], the IC95 came out at 1000 nM.
For the molecule `CC1(C)c2nc(C(=O)NCc3ccc(F)cc3)c(O)c(=O)n2CCN1Cc1cscn1`, the IC50 in data set [1] was 9 nM. The values for the IC95 in data set [2] and in data set [3] were 125 nM and 15 nM, respectively.
For `Cc1nnc(C(=O)NC(C)(C)c2nc(C(=O)NCc3ccc(F)cc3)c(O)c(=O)n2C)o1` [RALTEGRAVIR POTASSIUM], the IC95 came to 31 nM in data set [2] and 19 nM in data set [3].

What is called IC50 is the concentration needed to halve the response being measured. The term bioavailability denotes the share of a dose that reaches the circulation, judged against a reference dose that is usually intravenous. Read a high bioavailability as much systemic uptake. As a reminder, the clearance is the rate of elimination divided by the concentration.
